Blank lines part the entries; values can stand above or below the compound they belong to. Where a SMILES comes first, the peptide text is derived from it.
Legend:
PTP1B [1] = target: T1, PTP1B (Homo sapiens, UniProt P18031); assay: in vitro enzyme inhibition of PTP1B; type: biochemical
T1 sequence (P18031 1-435): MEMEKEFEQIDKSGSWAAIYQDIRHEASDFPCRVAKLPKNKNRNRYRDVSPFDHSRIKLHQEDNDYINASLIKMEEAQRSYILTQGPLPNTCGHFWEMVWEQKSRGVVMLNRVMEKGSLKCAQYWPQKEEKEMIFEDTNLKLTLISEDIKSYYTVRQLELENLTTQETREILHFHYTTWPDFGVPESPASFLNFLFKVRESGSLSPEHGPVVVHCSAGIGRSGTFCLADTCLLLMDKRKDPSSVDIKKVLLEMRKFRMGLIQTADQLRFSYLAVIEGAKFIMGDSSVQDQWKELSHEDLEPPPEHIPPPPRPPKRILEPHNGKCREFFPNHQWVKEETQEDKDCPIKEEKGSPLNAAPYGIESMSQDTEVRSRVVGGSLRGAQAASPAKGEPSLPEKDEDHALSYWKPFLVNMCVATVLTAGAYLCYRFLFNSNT

PTP1B [2] = target: T1, PTP1B; assay: Bio-Layer Interferometry; type: binding
Method in brief: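 Bio-layer interferometry […]. Wavelength shift and kinetic parameters were recorded. Kd was obtained by curve fitting. Cyclic peptides were made by OPA treatment of purified SPPS linear precursors.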

NEK7 = NEK7 (Homo sapiens, UniProt Q8TDX7); assay: BLI binding to NEK7
Chain of NEK7 (Q8TDX7 whole entry): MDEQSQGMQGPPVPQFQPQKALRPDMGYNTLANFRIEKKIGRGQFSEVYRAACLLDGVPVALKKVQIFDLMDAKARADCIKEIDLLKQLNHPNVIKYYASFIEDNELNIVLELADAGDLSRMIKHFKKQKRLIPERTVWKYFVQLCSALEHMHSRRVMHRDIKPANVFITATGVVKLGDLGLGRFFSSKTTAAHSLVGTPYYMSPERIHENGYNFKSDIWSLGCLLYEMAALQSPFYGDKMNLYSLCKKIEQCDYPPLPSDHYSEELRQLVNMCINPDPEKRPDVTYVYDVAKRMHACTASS

hKeap1 = hKeap1 (Homo sapiens, UniProt Q14145); assay: BLI binding to hKeap1; details: Hk2 and Hk3 tested up to 100 μM
Chain of hKeap1 (Q14145 whole entry): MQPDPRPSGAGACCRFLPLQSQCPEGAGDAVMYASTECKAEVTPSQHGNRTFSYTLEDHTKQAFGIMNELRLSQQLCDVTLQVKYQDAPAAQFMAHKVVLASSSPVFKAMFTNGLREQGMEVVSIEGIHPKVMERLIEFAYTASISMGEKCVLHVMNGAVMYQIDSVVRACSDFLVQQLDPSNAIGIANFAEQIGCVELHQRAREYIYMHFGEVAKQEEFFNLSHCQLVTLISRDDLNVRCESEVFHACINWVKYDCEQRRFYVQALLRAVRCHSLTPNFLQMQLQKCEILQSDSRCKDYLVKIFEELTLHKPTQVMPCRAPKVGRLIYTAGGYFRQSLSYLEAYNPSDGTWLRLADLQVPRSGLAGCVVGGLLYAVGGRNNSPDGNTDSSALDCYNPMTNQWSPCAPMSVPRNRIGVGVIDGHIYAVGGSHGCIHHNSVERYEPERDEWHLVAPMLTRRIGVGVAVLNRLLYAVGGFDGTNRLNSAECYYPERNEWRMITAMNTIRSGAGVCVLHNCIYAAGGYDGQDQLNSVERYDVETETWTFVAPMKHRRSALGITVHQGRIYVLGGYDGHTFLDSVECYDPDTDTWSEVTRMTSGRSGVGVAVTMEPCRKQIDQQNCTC

M13 phages = assay: Phage infectivity; set-up: species or system M13 bacteriophage; details: PBS pH 7.4, 20 min, room temperature
Method in brief: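 M13 phages displaying an N-terminal KGGSC pIII peptide with a factor Xa site were grown in E. coli TG1 and PEG-purified. They were then TCEP-reduced, factor Xa-digested and blocked with CBT (0.5 mM). After CBT removal and buffer exchange, they were treated with OPA at 100, 300 or 500 µM in PBS pH 7.4 for 20 min at room temperature. Titers (cfu) were measured after each stage by infecting TG1.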

Compound: Ac-KTFLHWRYC-NH2 [M1_SS]
IC50 (PTP1B [1]): 54.8 ± 4.21 µM
Kd (PTP1B [2]): 9.2 ± 0.9 µM
reduction in affinity compared to its cyclic counterpart (PTP1B [2]; BLI, linear precursor vs cyclic M1_OPA): four-fold

Compound: Ac-KQTATGRGC-NH2 [Hk1_SS]
binding to hKeap1 (in words) (hKeap1): no interaction

Compound: O=Cc1ccccc1C=O [OPA, ortho-phthalaldehyde]
impact on M13 phages in cfus (M13 phages; OPA concentration below 300 μM): no significant impact
reduction in infectivity compared to untreated phage supernatant (M13 phages; OPA surpassing the 500 μM threshold): over 20 fold

Compound: CC(=O)N[C@H]1CCCCn2cc3ccccc3c2SC[C@@H](C(N)=O)NC(=O)[C@H](CCC(=O)O)NC(=O)CNC(=O)[C@H]([C@@H](C)O)NC(=O)[C@H](CC(=O)O)NC(=O)[C@@H]2CCCN2C(=O)[C@H](CC(=O)O)NC(=O)[C@H](CC(C)C)NC1=O [Hk2] (HELM PEPTIDE1{[ac].[O=C([C@H](CCCCn1cc2ccccc2c1[*:3])N[*:1])[*:2]].L.D.P.D.T.G.E.C.[am]}$PEPTIDE1,PEPTIDE1,2:R3-10:R3$$$V2.0)
binding to hKeap1 (in words) (hKeap1): did not exhibit significant affinity

Continued, values first:

binding to PTP1B (in words) (PTP1B [2]; BLI): unable to bind
Compound: Ac-KLFLHWARC-NH2 [M2_SS]

binding to NEK7 (in words) (NEK7): low binding capacity
Compound: CC[C@H](C)[C@@H]1NC(=O)[C@H](CC(C)C)NC(=O)[C@@H]2CCCN2C(=O)[C@H](Cc2ccccc2)NC(=O)[C@H](CC(C)C)NC(=O)[C@H](CC(C)C)NC(=O)[C@@H](NC(C)=O)CCCCn2cc3ccccc3c2SC[C@@H](C(N)=O)NC(=O)[C@H](CC(N)=O)NC1=O [N3] (HELM PEPTIDE1{[ac].[O=C([C@H](CCCCn1cc2ccccc2c1[*:3])N[*:1])[*:2]].L.L.F.P.L.I.N.C.[am]}$PEPTIDE1,PEPTIDE1,2:R3-10:R3$$$V2.0)

binding to hKeap1 (in words) (hKeap1): did not exhibit significant affinity
Compound: CC(=O)N[C@H]1CCCCn2cc3ccccc3c2SC[C@@H](C(N)=O)NC(=O)CNC(=O)[C@H](CCC(=O)O)NC(=O)CNC(=O)[C@H]([C@@H](C)O)NC(=O)[C@H](C)NC(=O)[C@H]([C@@H](C)O)NC(=O)[C@H](CCC(N)=O)NC1=O [Hk3] (HELM PEPTIDE1{[ac].[O=C([C@H](CCCCn1cc2ccccc2c1[*:3])N[*:1])[*:2]].Q.T.A.T.G.E.G.C.[am]}$PEPTIDE1,PEPTIDE1,2:R3-10:R3$$$V2.0)
